ChEMBL document CHEMBL5678798 (Clin Cancer Res, 2009)
Activity calls are given as the source filed them. The calls are words filed in the database; no cut-off is given here.

Assays:
[1] = Inhibition of mouse YAK3
[2] = molecular target: Ribosomal protein S6 kinase alpha-1 (Homo sapiens, UniProt Q15418); test: Inhibition of RSK1 (unknown origin)
[3] = molecular target: Tyrosine-protein kinase Yes (Homo sapiens) (UniProt P07947); test: Inhibition of N-terminal His6 tagged recombinant full-length human Yes expressed in baculovirus infected Sf21 cells at 3 uM by filter binding assay relative to control
Method in brief: (§1)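 Outsourced single-concentration screen in a commercial panel of 233 protein kinases, run as radiometric filter-binding activity assays. Test agent was tested at 0.3 or 3 µmol/L, as given in each line, from a 10 mmol/L DMSO stock. Activity is expressed as percent inhibition relative to control.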

[4] = molecular target: Tyrosine-protein kinase Blk (Mus musculus) (UniProt P16277); test: Inhibition of N-terminal His6-tagged recombinant full-length mouse Blk expressed in baculovirus infected Sf21 cells at 3 uM by filter binding assay relative to control; method in brief: as §1
Chain of Tyrosine-protein kinase Blk (Mus musculus) (P16277 whole entry): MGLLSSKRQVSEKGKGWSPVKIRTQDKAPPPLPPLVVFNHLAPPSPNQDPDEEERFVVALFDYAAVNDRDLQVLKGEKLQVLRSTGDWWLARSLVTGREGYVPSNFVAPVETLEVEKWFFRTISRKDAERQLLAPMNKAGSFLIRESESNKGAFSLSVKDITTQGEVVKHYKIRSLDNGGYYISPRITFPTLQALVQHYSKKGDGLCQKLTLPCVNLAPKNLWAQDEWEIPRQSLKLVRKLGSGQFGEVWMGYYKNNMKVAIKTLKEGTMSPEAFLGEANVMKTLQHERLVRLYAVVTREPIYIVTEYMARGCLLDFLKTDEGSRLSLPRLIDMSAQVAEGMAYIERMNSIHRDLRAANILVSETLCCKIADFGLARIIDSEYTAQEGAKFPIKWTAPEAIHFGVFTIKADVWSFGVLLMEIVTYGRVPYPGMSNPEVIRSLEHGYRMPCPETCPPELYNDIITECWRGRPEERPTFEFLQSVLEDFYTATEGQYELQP

[5] = molecular target: Mitogen-activated protein kinase 14 (Homo sapiens, UniProt Q16539); test: Inhibition of P38alpha (unknown origin)
Chain of Mitogen-activated protein kinase 14 (Q16539 whole entry): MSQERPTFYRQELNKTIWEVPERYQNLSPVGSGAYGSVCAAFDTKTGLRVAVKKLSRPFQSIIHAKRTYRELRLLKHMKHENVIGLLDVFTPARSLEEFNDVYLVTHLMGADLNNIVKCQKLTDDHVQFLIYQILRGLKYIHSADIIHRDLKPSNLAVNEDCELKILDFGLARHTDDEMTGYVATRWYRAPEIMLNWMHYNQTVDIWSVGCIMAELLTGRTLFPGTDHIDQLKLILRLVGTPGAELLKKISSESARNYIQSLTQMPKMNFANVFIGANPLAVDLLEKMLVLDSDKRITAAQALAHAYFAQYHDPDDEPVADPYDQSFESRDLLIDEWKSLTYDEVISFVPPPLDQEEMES

[6] = molecular target: Tyrosine-protein kinase FRK (Homo sapiens, UniProt P42685); test: Inhibition of N-terminal 6His-tagged recombinant human PTK5 (218 to end residues) expressed in baculovirus infected Sf21 cells by filter binding assay
[7] = Cytotoxicity against human PREC cells assessed as reduction in cell viability after 72 hrs by CellTiter-Glo assay; type: toxicity, cell-based
Method in brief: (§2)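 Cells seeded in 96-well plates, left overnight at 37°C, then exposed to a range of test concentrations for 72 h. Viability read by CellTiter-Glo luminescence; IC50 from four-parameter curve fit. Lines kept at 37°C, 5% CO2, in recommended growth medium.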

[8] = molecular target: Epidermal growth factor receptor (Homo sapiens, UniProt P00533); test: Inhibition of EGFR (unknown origin)
[9] = molecular target: Tyrosine-protein kinase Lck (Homo sapiens, UniProt P06239); test: Inhibition of LCK (unknown origin)
Chain of Tyrosine-protein kinase Lck (P06239 whole entry): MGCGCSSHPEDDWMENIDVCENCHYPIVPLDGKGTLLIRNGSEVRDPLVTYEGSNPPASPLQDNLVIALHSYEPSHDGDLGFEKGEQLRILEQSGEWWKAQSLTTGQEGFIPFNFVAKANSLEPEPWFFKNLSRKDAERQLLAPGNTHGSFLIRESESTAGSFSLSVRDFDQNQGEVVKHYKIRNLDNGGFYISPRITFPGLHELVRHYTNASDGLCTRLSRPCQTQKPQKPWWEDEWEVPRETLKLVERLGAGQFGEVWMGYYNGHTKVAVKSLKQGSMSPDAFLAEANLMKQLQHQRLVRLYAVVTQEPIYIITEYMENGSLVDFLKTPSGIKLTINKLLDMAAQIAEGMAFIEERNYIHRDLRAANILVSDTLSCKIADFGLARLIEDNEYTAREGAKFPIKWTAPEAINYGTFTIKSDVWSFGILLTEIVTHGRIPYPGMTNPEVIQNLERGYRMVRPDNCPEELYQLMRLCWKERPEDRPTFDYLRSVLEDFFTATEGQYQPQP

COLO 205 = test: Induction of cell cycle arrest in human COLO 205 cells assessed as effect on sub-2N-DNA content at 0.03 to 10 uM incubated for 24 to 48 hrs by propidium iodide staining based flow cytometric analysis; type: functional; conditions: dose 0.03-10 µM, time lower 24.0 hrs, time upper […]
Method in brief: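 COLO 205, MCF-7 or NCI-H929 cells seeded in 96-well plates overnight at 37°C, then exposed to DMSO or increasing compound concentrations for 24 or 48 h. Fixed and stained with propidium iodide (Vindelov method), then analysed by flow cytometry for sub-G1, G1, S and G2-M fractions. Experiment repeated twice.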

Aurora kinase B = Aurora kinase B (Homo sapiens, UniProt Q96GD4); test: Inhibition of Aurora B (unknown origin)
Chain of Aurora kinase B (Q96GD4 whole entry, the tested form may be a part): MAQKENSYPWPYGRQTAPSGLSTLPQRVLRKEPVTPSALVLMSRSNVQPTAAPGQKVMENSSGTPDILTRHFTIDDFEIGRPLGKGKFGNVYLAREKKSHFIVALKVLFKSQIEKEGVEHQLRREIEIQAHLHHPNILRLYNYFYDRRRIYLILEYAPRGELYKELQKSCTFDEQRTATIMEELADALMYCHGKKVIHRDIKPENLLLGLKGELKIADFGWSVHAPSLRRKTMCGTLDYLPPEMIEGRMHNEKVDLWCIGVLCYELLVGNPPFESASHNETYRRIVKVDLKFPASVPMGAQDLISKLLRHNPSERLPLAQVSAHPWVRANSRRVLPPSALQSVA

[10] = molecular target: LIM domain kinase 1 (Homo sapiens) (UniProt P53667); test: Inhibition of N-terminal 6His-tagged recombinant human LIMK1 (285 to 638 residues) expressed in baculovirus infected Sf21 cells at 3 uM by filter binding assay relative to control; method in brief: as §1
Chain of LIM domain kinase 1 (Homo sapiens) (P53667 whole entry, looked up, the tested form may be a part): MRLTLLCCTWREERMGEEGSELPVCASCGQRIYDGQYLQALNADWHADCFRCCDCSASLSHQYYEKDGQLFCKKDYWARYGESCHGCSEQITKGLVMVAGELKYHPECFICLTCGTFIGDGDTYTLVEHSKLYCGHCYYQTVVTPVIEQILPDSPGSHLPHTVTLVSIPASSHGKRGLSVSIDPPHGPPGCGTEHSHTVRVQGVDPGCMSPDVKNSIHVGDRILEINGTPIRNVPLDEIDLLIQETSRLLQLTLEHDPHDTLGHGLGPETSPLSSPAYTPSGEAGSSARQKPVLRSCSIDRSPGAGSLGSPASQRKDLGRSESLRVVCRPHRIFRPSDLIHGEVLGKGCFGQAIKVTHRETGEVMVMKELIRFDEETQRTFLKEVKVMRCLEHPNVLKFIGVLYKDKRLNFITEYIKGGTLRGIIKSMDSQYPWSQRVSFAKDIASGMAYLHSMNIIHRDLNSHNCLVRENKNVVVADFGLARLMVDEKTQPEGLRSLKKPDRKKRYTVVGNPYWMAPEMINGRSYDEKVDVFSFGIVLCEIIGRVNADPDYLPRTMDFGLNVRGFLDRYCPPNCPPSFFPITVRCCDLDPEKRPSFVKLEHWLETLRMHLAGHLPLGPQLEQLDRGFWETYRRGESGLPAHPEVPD

[11] = molecular target: Serine/threonine-protein kinase Sgk1 (Homo sapiens) (UniProt O00141); test: Inhibition of human SGK at 3 uM by filter binding assay relative to control
[12] = Toxicity in nu/nu CD-1 mouse implanted with mouse NIH-3T3/LISN cells assessed as reduction in body weight at 30 mg/kg, po for 21 days; type: organism-based; conditions: in vivo, 504 h, time 21 day
MHH-ES-1 = test: Antiproliferative activity against human MHH-ES-1 cells assessed as reduction in cell viability after 72 hrs by CellTiter-Glo assay; type: functional, cell-based; conditions: MHH-ES-1, 72 h; method in brief: as §2
[13] = molecular target: Serine/threonine-protein kinase BRSK1 (Homo sapiens) (UniProt Q8TDC3); test: Inhibition of N-terminal 6His-tagged recombinant human BrSK1 (2 to end residues) expressed in baculovirus infected Sf21 cells at 3 uM by filter binding assay relative to control; method in brief: as §1
Chain of Serine/threonine-protein kinase BRSK1 (Homo sapiens) (Q8TDC3 whole entry): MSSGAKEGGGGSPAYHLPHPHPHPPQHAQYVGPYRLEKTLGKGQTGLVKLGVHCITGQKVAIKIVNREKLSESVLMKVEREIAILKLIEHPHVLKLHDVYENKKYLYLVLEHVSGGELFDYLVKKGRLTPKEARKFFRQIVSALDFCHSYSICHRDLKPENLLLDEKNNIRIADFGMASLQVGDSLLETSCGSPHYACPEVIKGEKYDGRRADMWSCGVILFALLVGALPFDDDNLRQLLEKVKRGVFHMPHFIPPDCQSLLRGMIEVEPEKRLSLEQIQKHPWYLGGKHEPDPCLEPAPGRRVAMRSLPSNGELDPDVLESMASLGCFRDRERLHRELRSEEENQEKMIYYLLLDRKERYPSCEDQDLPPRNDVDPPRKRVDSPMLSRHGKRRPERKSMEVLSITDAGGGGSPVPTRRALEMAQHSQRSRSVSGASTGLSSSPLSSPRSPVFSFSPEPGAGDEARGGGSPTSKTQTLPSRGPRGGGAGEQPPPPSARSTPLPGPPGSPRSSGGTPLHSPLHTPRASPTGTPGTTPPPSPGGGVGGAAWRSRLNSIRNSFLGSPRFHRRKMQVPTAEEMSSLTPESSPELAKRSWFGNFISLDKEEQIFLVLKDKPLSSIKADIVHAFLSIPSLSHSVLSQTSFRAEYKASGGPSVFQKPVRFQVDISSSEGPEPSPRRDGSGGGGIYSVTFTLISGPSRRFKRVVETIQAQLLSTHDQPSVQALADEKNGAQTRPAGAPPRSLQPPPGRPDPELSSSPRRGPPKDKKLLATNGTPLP

A673 = test: Antiproliferative activity against human A673 cells assessed as reduction in cell viability after 72 hrs by CellTiter-Glo assay; type: functional, cell-based; conditions: A673, 72 h; method in brief: as §2
[14] = molecular target: RAC-beta serine/threonine-protein kinase (Homo sapiens, UniProt P31751); test: Inhibition of AKT2 (unknown origin)
KARPAS-299 = test: Antiproliferative activity against human KARPAS-299 cells assessed as reduction in cell viability after 72 hrs by CellTiter-Glo assay; type: functional, cell-based; conditions: KARPAS-299, 72 h; method in brief: as §2
MOLP-8 = test: Antiproliferative activity against human MOLP8 cells assessed as reduction in cell viability after 72 hrs by CellTiter-Glo assay; type: functional, cell-based; conditions: MOLP-8, 72 h; method in brief: as §2
[15] = In vivo inhibition of IGF1R in mouse NIH-3T3/LISN cells implanted in IGF1-stimulated nu/nu CD-1 mouse assessed as reduction in IGF1R phosphorylation at 3 mg/kg, po pretreated for 4 hrs followed by IGF1 stimulation and measured after 10 min by […] relative to control; type: functional; conditions: 4.167 h, time 250 min
Method in brief: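 Female nu/nu CD-1 mice, three per group, bearing ~500 mm3 tumors, given one oral dose of compound or vehicle. At 4 h, 10 µg hIGF-I i.v. via tail vein; saline controls. Tumor and blood taken 10 min later. Tumor lysates in RIPA captured on anti-IGF-IR plates and probed with europium anti-phosphotyrosine. Phospho/total IGF-IR expressed as % of ligand-stimulated control. Blood levels by LC-MS/MS.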

[16] = molecular target: Serine/threonine-protein kinase PAK 1 (Homo sapiens, UniProt Q13153); test: Inhibition of PAK1 (unknown origin)
Chain of Serine/threonine-protein kinase PAK 1 (Q13153 whole entry): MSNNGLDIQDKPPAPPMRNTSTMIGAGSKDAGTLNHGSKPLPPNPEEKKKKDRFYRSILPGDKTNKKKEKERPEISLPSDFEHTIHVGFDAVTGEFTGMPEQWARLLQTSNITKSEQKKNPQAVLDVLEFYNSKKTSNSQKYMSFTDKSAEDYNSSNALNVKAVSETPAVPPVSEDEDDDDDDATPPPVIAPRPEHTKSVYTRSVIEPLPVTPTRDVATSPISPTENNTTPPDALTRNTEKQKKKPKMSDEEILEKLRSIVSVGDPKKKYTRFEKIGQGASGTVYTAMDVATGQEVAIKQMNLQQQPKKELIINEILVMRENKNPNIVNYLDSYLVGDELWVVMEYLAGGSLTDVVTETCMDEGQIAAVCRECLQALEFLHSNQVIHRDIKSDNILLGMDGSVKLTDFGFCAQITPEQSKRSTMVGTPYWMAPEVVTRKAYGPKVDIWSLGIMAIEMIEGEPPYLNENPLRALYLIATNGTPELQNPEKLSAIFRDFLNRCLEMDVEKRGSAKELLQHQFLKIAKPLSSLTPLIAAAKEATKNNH

Activin receptor type-2B = Activin receptor type-2B (Homo sapiens, UniProt Q13705); test: Inhibition of ActRIIB (unknown origin)
Chain of Activin receptor type-2B (Q13705 whole entry): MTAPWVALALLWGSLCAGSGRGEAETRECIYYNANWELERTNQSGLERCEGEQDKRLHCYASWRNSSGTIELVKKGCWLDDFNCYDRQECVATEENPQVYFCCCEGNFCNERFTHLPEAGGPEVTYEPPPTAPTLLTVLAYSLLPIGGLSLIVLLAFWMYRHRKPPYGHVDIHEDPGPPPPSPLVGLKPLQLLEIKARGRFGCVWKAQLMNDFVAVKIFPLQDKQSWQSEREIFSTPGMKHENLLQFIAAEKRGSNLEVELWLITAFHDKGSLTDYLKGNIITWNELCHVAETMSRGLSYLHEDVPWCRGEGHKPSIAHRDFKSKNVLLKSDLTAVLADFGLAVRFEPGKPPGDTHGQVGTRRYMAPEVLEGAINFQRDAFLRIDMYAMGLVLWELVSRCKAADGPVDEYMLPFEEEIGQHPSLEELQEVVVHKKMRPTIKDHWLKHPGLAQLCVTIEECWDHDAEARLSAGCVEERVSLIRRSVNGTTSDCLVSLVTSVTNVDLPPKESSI

[17] = Inhibition of N-terminal His6-tagged recombinant full-length human CDK5/N-terminal GST-tagged recombinant full-length human p35 expressed in baculovirus infected Sf21 cells at 3 uM by filter binding assay relative to control; conditions: condition cancer; method in brief: as §1
[18] = molecular target: Serine/threonine-protein kinase Nek3 (Homo sapiens) (UniProt P51956); test: Inhibition of N-terminal 6His-tagged recombinant full length human NEK3 expressed in baculovirus infected Sf21 cells at 3 uM by filter binding assay relative to control
Method in brief: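 KinaseProfiler panel of 233 kinases: radiometric filter-binding activity assays with compound at 0.3 or 3 µmol/L. Read-out is percent inhibition.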

TGF-beta receptor type-1 = TGF-beta receptor type-1 (Homo sapiens, UniProt P36897); test: Inhibition of ALK5 (unknown origin)
[19] = molecular target: Mitogen-activated protein kinase 10 (Homo sapiens, UniProt P53779); test: Inhibition of JNK3 (unknown origin)
[20] = Inhibition of […] N-terminal 6His-tagged full length human P110delta/full length human p85beta expressed in baculovirus infected Sf21 cells at 3 uM by filter binding assay relative to control; conditions: condition cancer
[21] = Antiproliferative activity against human HuNS1 cells assessed as reduction in cell viability after 72 hrs by CellTiter-Glo assay; type: functional, cell-based; conditions: HuNS1, 72 h; method in brief: as §2
[22] = molecular target: Mitogen-activated protein kinase 8 (Homo sapiens, UniProt P45983); test: Inhibition of JNK1 (unknown origin)
Chain of Mitogen-activated protein kinase 8 (P45983 whole entry): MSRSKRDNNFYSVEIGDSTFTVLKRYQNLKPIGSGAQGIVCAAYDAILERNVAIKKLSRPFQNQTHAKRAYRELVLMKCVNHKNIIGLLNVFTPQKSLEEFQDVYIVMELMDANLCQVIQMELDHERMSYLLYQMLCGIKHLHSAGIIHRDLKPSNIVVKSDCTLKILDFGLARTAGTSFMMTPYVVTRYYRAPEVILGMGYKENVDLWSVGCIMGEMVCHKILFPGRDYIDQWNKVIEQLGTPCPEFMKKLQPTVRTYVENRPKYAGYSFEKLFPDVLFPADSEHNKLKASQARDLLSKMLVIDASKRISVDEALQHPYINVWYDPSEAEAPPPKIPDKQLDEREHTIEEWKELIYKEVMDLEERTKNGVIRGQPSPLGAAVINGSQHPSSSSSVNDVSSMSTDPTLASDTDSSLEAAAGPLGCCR

In the case of `CCc1cc(Nc2nccc(-c3c(-c4ccc(OC)c(C(=O)Nc5c(F)cccc5F)c4)nc4ccccn34)n2)c(OC)cc1N1CCC(N2CCN(S(C)(=O)=O)CC2)CC1`, the IC50 [1] is reported as over 10 µM, the IC50 [2] is reported as 6.3 µM and the inhibition [3] is reported as 27%. It also gave an inhibition [4] of 22%, an IC50 [5] of 10 µM and an IC50 [6] of 0.016 µM. For the same molecule, the IC50 at 72 h [7] was 0.068 µM, the IC50 [8] was over 10 µM and the IC50 [9] was 8 µM. For the same molecule, the Activity (COLO 205) was “inactive”, the IC50 (Aurora kinase B) was 4 µM and the inhibition [10] was 18%. For the same molecule, the inhibition [11] was 1%, the Activity [12] was “Non-Toxic” and the IC50 (MHH-ES-1) was over 30 µM. The inhibition [13] was 24%, the IC50 (A673) was over 30 µM and the IC50 [14] was over 10 µM. For the same molecule, the IC50 (KARPAS-299) was over 30 µM, the IC50 (MOLP-8) was 0.096 µM and the inhibition in vivo at 3 mg/kg [15] was 75%. It also gave an IC50 [16] of over 10 µM, an IC50 (Activin receptor type-2B) of over 10 µM and an inhibition at 3 µM [17] of -24%. It also gave an inhibition [18] of 16%, an IC50 (TGF-beta receptor type-1) of over 10 µM and an IC50 [19] of over 10 µM. For the same molecule, the inhibition at 3 µM [20] was 2%, the IC50 [21] was over 30 µM and the IC50 [22] was over 10 µM.
